Measurements as given in ChEMBL document CHEMBL1144643, “Optimization of imidazole amide derivatives as cannabinoid-1 receptor antagonists for the treatment of obesity” (Bioorg Med Chem Lett, 2007).
Active and inactive are the calls of the source. No cut-off for these calls is given here.

What was measured:
[1] = system: Rattus norvegicus; test: Reduction of body weight in Zucker fa/fa rat at 1 mg/kg, po after 13 days; type: functional, Zuker fa/fa; parameters: scale not given: the % may be the effect or the level left
In short: (§1)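 Two-day baseline body weight and 24 h food and water intake, then weight-matched into groups. Daily oral dose of 1, 5 or 10 mg/kg suspension (2 mL/kg) before the nocturnal feeding phase. Body weight recorded daily; change versus vehicle-treated rats.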

[2] = system: Rattus norvegicus; test: Reduction of body weight in Zucker fa/fa rat at 5 mg/kg, po after 13 days; type: functional; parameters: scale not given: the % may be the effect or the level left; in short: as §1
[3] = target: T1, Cannabinoid receptor 1 (Homo sapiens, UniProt P21554); test: biochemical; type: cell-based, HEK293
[4] = target: Cannabinoid receptor 2 (Homo sapiens, UniProt P34972); test: Displacement of [3H][…] from human CB2 receptor expressed in HEK293 cells; type: cell-based
In short: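 HEK 293 membranes expressing human CB-2 (3.3 µg protein) incubated with 0.3 nM [3H]CP 55940 and varying competitor concentrations. Binding buffer: 50 mM Tris pH 7.4, 2.5 mM EDTA, 5 mM MgCl2, 0.1% fatty-acid-free BSA; 90 min at 30 °C with shaking. Nonspecific binding defined with 10 µM WIN 55212-2. Filtered through GF/C plates, read by scintillation counting. Nonlinear regression; mean of two or more triplicate runs.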

[5] = target: T1, Cannabinoid receptor 1; test: Antagonist activity at human CB1 receptor expressed in CHOK1 cells assessed as inhibition of forskolin-stimulated cAMP levels; type: functional, cell-based; details: CHO-K1
In short: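 Incubated 20 min at 37 °C with graded agonist plus 3 µM forskolin (final), with or without a fixed antagonist concentration. cAMP measured by scintillation proximity assay. Kb from the agonist EC50 concentration ratio: pKb = log(CR−1) − log B.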

[6] = Cmax in Wistar rat plasma at 10 mg/kg, po; type: ADME, organism-based; parameters: dose 10 mg/kg, route oral
In short: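 Wistar rats dosed orally at 10 mg/kg, typically as a 30% cyclodextrin suspension or as a suspension in PEG400/25 mM methanesulfonic acid (80:20). Plasma levels sampled typically at 0.5, 1 and 2 h after dosing; Cmax taken from these time points.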

[7] = system: Rattus norvegicus; test: Reduction of food intake in fasted-refed Wistar rat at 10 mg/kg, po after 0.5 hrs; type: functional; parameters: scale not given: the % may be the effect or the level left
In short: (§2)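 Male Wistar rats, individually housed on mesh floors, 12-h/12-h light/dark cycle, fasted overnight (18 h). Single oral dose of vehicle or compound at 10 mg/kg (2 mL/kg), vehicle 30% cyclodextrin or PEG/MSA, 1 h before re-feeding. Cumulative food intake recorded at 30, 60, 90, 180 and 240 min, corrected for spillage. 10 rats per group; percent reduction versus vehicle.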

[8] = system: Rattus norvegicus; test: Reduction of food intake in fasted-refed Wistar rat at 10 mg/kg, po after 1 hr; type: functional; parameters: scale not given: the % may be the effect or the level left; in short: as §2
[9] = system: Rattus norvegicus; test: Reduction of food intake in fasted-refed Wistar rat at 10 mg/kg, po after 1.5 hrs; type: functional; parameters: scale not given: the % may be the effect or the level left; in short: as §2
[10] = system: Rattus norvegicus; test: Reduction of food intake in fasted-refed Wistar rat at 10 mg/kg, po after 3 hrs; type: functional; parameters: scale not given: the % may be the effect or the level left; in short: as §2
[11] = system: Rattus norvegicus; test: Reduction of food intake in fasted-refed Wistar rat at 10 mg/kg, po after 4 hrs; type: functional; parameters: scale not given: the % may be the effect or the level left; in short: as §2
[12] = system: Rattus norvegicus; test: Reduction of body weight in Zucker fa/fa rat at 10 mg/kg, po after 13 days; type: functional; parameters: scale not given: the % may be the effect or the level left; in short: as §1
[13] = system: Rattus norvegicus; test: Reduction of body weight in Zucker fa/fa rat at 10 mg/kg, po after 8 days; type: functional; parameters: scale not given: the % may be the effect or the level left; in short: as §1
[14] = system: Rattus norvegicus; test: Effect on cumulative food intake in fasted-refed Wistar rat assessed as appetite suppression at 10 mg/kg, po; type: functional, organism-based; parameters: dose 10 mg/kg; in short: as §2
[15] = system: Rattus norvegicus; test: Reduction of food intake in fasted-refed Wistar rat at 10 mg/kg, po after 0.5 to 4 hrs; type: functional; parameters: scale not given: the % may be the effect or the level left; in short: as §2
[16] = Drug level in Wistar rat brain at 10 mg/kg, po after 2 hrs; type: ADME, organism-based; parameters: dose 10 mg/kg, route oral; details: read-out: Drug uptake
In short: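 Brain levels measured 2 h after a 10 mg/kg oral dose to Wistar rats, within pharmacokinetic screening; oral vehicle was PEG/MSA suspension.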

T1 sequence (P21554 whole entry): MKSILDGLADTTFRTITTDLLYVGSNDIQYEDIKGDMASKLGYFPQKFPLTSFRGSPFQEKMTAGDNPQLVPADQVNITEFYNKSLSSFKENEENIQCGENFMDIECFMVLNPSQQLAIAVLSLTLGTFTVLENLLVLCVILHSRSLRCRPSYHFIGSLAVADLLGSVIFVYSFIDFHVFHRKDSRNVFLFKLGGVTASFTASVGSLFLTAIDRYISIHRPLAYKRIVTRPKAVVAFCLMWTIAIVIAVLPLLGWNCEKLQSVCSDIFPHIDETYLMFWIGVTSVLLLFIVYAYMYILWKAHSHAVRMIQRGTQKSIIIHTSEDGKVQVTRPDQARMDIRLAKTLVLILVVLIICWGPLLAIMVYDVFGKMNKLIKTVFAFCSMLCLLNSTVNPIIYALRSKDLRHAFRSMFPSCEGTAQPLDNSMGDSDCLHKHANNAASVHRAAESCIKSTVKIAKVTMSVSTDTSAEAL
Sequence of Cannabinoid receptor 2 (P34972 whole entry): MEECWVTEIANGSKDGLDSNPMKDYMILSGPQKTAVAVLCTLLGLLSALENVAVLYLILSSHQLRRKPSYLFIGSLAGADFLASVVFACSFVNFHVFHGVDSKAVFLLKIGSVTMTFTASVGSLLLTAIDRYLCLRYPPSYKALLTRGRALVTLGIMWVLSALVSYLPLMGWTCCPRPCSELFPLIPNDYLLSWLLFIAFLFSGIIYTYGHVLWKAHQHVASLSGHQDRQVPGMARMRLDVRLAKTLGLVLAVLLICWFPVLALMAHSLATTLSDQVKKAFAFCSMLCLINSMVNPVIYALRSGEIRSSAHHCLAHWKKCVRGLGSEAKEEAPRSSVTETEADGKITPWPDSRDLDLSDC

CCc1c(C(=O)N[C@H]2CCCC[C@@H]2O)nc(-c2ccccc2Cl)n1-c1ccc(Br)cc1
Activity [1]: -1.9% | Activity [2]: -6.1% | Ki [3]: 3.7 nM | Ki [4]: 2700 nM | Kb [5]: 13 nM | Cmax [6]: 2100 nM | Activity [7]: 63% | Activity [8]: 64% | Activity [9]: 62% | Activity [10]: 52% | Activity [11]: 35% | Activity [12]: -10.6% | Activity [13]: 5.6%

O=C(N[C@H]1c2ccccc2C[C@H]1O)c1cn(-c2ccc(Cl)cc2)c(-c2ccccc2Cl)n1
Ki [3]: 6.3 nM | Ki [4]: 1200 nM | Kb [5]: 2.2 nM

O=C(N[C@H]1Cc2ccccc2[C@H]1O)c1cn(-c2ccc(Cl)cc2)c(-c2ccccc2Cl)n1 (racemic)
Ki [3]: 17 nM

CN[C@H]1CCCC[C@@H]1NC(=O)c1cn(-c2ccc(Cl)cc2)c(-c2ccc(Cl)cc2Cl)n1
Ki [3]: 620 nM

O=C(NC1CCCCC1)c1cn(-c2ccc(Cl)cc2)c(-c2ccc(Cl)cc2Cl)n1
Ki [3]: 3.9 nM | Ki [4]: 240 nM | Kb [5]: 18 nM | Cmax [6]: 50 nM | Activity [14]: inactive

CC1CCC(n2cc(C(=O)NC3CCCCC3)nc2-c2ccccc2Cl)CC1 (stereo not drawn)
Ki [3]: 17 nM

Cc1ccccc1-c1nc(C(=O)NC2CCCCC2)cn1-c1ccc(Cl)cc1
Ki [3]: 21 nM | Ki [4]: > 1000 nM | Kb [5]: 7.3 nM

O=C(N[C@@H]1CCC[C@H]1O)c1cn(-c2ccc(Cl)cc2)c(-c2ccccc2Cl)n1
Ki [3]: 75 nM

O=C(N[C@H]1c2ccccc2C[C@@H]1O)c1cn(-c2ccc(Cl)cc2)c(-c2ccccc2Cl)n1 (racemic)
Ki [3]: 22 nM

COc1ccc(-n2cc(C(=O)NC3CCCCC3)nc2-c2ccccc2Cl)cc1
Ki [3]: 9 nM

O=C(NC1CCCCC1)c1cn(-c2ccc(Cl)cc2)c(-c2cc(Cl)ccc2Cl)n1
Ki [3]: 25 nM

Cc1ccc(-n2cc(C(=O)NC3CCCCC3)nc2-c2ccc(Cl)cc2Cl)cc1
Ki [3]: 1.9 nM

O=C(N[C@H]1CCCC[C@@H]1O)c1nc(-c2ccccc2Cl)n(-c2ccc(Cl)cc2)c1Br
Ki [3]: 19 nM

N[C@H]1CCCC[C@@H]1NC(=O)c1cn(-c2ccc(Cl)cc2)c(-c2ccc(Cl)cc2Cl)n1
Ki [3]: 270 nM

CCc1ccccc1-c1nc(C(=O)NC2CCCCC2)cn1-c1ccc(Cl)cc1
Ki [3]: 39 nM

O=C(N[C@H]1Cc2ccccc2[C@@H]1O)c1cn(-c2ccc(Cl)cc2)c(-c2ccccc2Cl)n1 (racemic)
Ki [3]: 41 nM

CN[C@@H]1CCCC[C@H]1NC(=O)c1cn(-c2ccc(Cl)cc2)c(-c2ccc(Cl)cc2Cl)n1
Ki [3]: 920 nM

CN(C(=O)c1cn(-c2ccc(Cl)cc2)c(-c2ccccc2Cl)n1)C1CCCCC1
Ki [3]: 34 nM

O=C(N[C@H]1CCC[C@@H]1O)c1cn(-c2ccc(Cl)cc2)c(-c2ccccc2Cl)n1
Ki [3]: 29 nM | Ki [4]: 6300 nM | Kb [5]: 9.7 nM | Cmax [6]: 2110 nM | Activity [15]: 26% | concentration at 2 h [16]: 330 nM

O=C(NC1CCCCC1O)c1cn(-c2ccc(Cl)cc2)c(-c2ccc(Cl)cc2Cl)n1 (racemic)
Ki [3]: 22 nM | Ki [4]: 1100 nM | Kb [5]: 4.4 nM | Activity [15]: 21%
